23 molecules from ChEMBL document CHEMBL4219120, “Synthesis and SAR study of new hydroxy and chloro-substituted 2,4-diphenyl 5H-chromeno[4,3-b]pyridines as selective topoisomerase IIα-targeting anticancer agents” (Bioorg Med Chem, 2018) can be followed below.

In experiment [1] the target is T1, DNA topoisomerase 1 (Homo sapiens) (UniProt P11387).
T1 sequence (whole entry): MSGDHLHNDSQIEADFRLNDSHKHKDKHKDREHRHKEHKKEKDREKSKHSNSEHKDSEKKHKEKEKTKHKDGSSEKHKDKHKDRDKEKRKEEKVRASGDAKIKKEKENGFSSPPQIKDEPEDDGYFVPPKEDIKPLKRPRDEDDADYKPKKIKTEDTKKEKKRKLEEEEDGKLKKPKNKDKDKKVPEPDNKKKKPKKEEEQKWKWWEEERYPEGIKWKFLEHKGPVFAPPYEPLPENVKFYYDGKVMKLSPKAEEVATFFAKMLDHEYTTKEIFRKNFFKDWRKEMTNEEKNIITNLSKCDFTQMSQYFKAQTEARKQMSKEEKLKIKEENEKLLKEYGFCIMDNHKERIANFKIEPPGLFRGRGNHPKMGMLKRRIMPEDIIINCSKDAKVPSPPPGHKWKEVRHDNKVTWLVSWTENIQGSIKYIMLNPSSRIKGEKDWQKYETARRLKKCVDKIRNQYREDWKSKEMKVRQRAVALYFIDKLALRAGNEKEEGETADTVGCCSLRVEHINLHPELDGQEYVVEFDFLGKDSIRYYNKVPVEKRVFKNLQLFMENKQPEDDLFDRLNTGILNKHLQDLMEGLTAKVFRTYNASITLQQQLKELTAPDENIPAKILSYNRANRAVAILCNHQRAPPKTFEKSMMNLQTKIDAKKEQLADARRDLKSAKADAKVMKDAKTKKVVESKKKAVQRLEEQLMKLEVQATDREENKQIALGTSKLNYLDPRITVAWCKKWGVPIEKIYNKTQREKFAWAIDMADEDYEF
The experiment can be described thus: Inhibition of recombinant human topoisomerase 1 assessed as decrease in relaxation of supercoiled pBR322 DNA at 20 uM after 30 mins by agarose gel electrophoresis relative to camptothecin.

The target in experiment [2] is DNA topoisomerase 2-alpha (Homo sapiens) (UniProt P11388). The experiment can be described thus: Inhibition of recombinant human topoisomerase 2alpha assessed as decrease in relaxation of supercoiled pBR322 DNA at 20 uM after 30 mins by agarose gel electrophoresis relative to etoposide.
Chain of DNA topoisomerase 2-alpha (Homo sapiens) (P11388 whole entry): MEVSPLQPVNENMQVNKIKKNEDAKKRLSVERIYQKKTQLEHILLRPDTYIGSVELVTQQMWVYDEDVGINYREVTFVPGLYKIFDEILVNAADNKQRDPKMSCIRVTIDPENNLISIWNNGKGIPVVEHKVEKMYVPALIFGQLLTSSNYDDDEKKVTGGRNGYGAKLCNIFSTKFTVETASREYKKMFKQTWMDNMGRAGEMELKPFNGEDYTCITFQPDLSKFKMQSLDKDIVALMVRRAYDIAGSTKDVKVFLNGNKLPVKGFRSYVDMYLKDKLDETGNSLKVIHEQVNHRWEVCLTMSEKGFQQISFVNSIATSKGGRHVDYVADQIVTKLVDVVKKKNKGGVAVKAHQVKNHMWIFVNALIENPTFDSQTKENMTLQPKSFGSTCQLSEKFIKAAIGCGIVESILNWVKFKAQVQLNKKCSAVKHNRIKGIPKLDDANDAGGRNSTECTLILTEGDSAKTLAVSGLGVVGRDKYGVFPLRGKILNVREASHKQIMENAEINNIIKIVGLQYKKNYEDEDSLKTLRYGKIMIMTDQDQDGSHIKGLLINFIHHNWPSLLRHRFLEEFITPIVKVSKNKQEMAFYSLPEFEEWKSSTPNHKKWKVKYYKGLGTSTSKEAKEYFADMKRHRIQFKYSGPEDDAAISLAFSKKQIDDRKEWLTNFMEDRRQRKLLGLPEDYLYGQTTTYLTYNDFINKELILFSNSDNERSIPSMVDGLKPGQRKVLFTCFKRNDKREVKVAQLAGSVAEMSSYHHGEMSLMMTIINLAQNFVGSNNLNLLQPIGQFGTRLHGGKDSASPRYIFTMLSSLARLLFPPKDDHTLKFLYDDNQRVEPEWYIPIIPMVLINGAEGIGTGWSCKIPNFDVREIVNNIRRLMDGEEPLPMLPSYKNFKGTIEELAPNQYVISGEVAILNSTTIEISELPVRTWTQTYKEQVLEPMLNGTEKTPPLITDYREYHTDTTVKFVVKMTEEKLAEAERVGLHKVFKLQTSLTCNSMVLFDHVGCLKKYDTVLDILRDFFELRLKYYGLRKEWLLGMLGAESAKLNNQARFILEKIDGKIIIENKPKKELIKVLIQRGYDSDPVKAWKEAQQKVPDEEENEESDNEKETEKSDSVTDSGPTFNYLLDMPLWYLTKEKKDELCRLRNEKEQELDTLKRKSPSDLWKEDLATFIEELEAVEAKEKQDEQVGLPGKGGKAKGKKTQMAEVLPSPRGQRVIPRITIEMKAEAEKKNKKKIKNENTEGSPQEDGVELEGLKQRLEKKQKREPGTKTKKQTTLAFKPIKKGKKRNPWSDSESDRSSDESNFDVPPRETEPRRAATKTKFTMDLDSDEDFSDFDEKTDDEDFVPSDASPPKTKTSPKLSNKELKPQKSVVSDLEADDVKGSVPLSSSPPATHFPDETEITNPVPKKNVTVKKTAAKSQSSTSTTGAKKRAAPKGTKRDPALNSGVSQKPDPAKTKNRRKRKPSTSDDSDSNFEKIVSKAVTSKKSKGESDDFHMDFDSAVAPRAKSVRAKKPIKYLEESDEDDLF
The target of experiment [3] is T1, DNA topoisomerase 1 (Homo sapiens). The experiment can be described thus: Inhibition of recombinant human topoisomerase 1 assessed as decrease in relaxation of supercoiled pBR322 DNA at 100 uM after 30 mins by agarose gel electrophoresis relative to camptothecin.
In experiment [4] the target is DNA topoisomerase 2-alpha (Homo sapiens) (UniProt P11388). Description: Inhibition of recombinant human topoisomerase 2alpha assessed as decrease in relaxation of supercoiled pBR322 DNA at 100 uM after 30 mins by agarose gel electrophoresis relative to etoposide.
For experiment [5] the target is unchanged. Description: Inhibition of recombinant human topoisomerase 2alpha assessed as decrease in relaxation of supercoiled pBR322 DNA at 20 uM after 30 mins by agarose gel electrophoresis relative to control. An outline of the steps:
(§1)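 Recombinant human topo IIα (1 unit) with 100 ng supercoiled pBR322 in 10 mM Tris-HCl pH 7.9, 50 mM NaCl, 50 mM KCl, 5 mM MgCl2, 1 mM EDTA, 1 mM ATP, 15 µg/mL BSA, 30 min at 37 °C. Quenched with 7 mM EDTA. 0.8% agarose/TAE gel, 50 V, 1 h; EtBr stain; UV densitometry. Compounds came from 20 mM DMSO stocks. 20 µM was tested only when inhibition at 100 µM exceeded 30%. Etoposide was the positive control.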

The subject of experiment [6] is T47D. The experiment can be described thus: Antiproliferative activity against human T47D cells after 72 hrs by CCK-8 assay. It counts as functional, cell-based. The method, boiled down:
(§2)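 Cells seeded at 2-4 x 10^4 per well and grown overnight in medium with 10% FBS (37 °C, 5% CO2). After 4 h FBS starvation, medium was replaced with medium containing graded compound concentrations for 72 h. CCK-8 was added for 4 h more, then absorbance read at 450 nm. IC50 came from a four-parameter logistic fit. Mean ± S.D. of three experiments, each in triplicate.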
On the technique in general: Formazan colour is commonly taken as a measure of viable cells.

For experiment [7], the system named is HeLa. Description: Antiproliferative activity against human HeLa cells after 72 hrs by CCK-8 assay. It counts as functional, cell-based. The method, boiled down: as §2
Experiment [8] concerns the target T1, DNA topoisomerase 1 (Homo sapiens). Description: Inhibition of recombinant human topoisomerase 1 assessed as decrease in relaxation of supercoiled pBR322 DNA at 100 uM after 30 mins by agarose gel electrophoresis relative to control. An outline of the steps: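 Supercoiled pBR322 (100 ng) with 1 unit recombinant human topo I in 10 mM Tris-HCl pH 7.9, 150 mM NaCl, 0.1% BSA, 0.1 mM spermidine, 5% glycerol, 30 min at 37 °C. Stopped with SDS/dye stop solution. Run on 0.8% agarose in TAE, 50 V, 1 h; EtBr-stained; bands quantitated under UV. Compounds came from 20 mM DMSO stocks. 20 µM was tested only when inhibition at 100 µM exceeded 30%. Camptothecin was the positive control.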

Experiment [9] has as its target DNA topoisomerase 2-alpha (Homo sapiens) (UniProt P11388). Description: Inhibition of recombinant human topoisomerase 2alpha assessed as decrease in relaxation of supercoiled pBR322 DNA at 100 uM after 30 mins by agarose gel electrophoresis relative to control. An outline of the steps: as §1
In experiment [10] the test system is HCT-15. The experiment can be described thus: Antiproliferative activity against human HCT15 cells after 72 hrs by CCK-8 assay. It counts as functional, cell-based. Particulars: HCT-15, 72 h. An outline of the steps: as §2

pIC50: −log10 of the molar value. Counter-ions that a name gives are not always drawn. Calls of active or inactive are those of the source. The calls are words filed in the database; no cut-off is given here.

As for `Oc1cccc(-c2cc(-c3ccccc3Cl)nc3c2oc2ccccc23)c1`, the fold change (FC) in experiment [1] was 0.98; in experiment [2], 0.42; in experiment [3] it was 1.22; in experiment [4] it was 0.95.

`Oc1ccc(-c2cc(-c3cccc(Cl)c3)nc3c2oc2ccccc23)cc1`: the fold change (FC) in [1] came out at 1.29; in [2], 0.77; in experiment [3], 1.56; in experiment [4] it was 1.01.

For the molecule `Oc1ccccc1-c1cc(-c2ccccc2Cl)nc2c1oc1ccccc12`, the fold change (FC) in experiment [2] worked out at 0.62; in experiment [3], 0.18; in experiment [4], 0.98.

What is called inhibition is the drop in the measured response relative to a control, in per cent. The term pIC50 denotes the IC50 on a negative log10 scale, so that one unit is a factor of ten. Higher therefore signals a low IC50. As to `Oc1cccc(-c2cc(-c3ccc(Cl)cc3)c3c(n2)-c2ccccc2OC3)c1`, the inhibition is 4.7% in experiment [5], 20.2% in experiment [8] and 66.7% in experiment [9]. The pIC50 was 6.12 in [6], 5.71 in experiment [7] and 5.34 in experiment [10].

Regarding `Oc1ccccc1-c1cc(-c2ccc(Cl)cc2)c2c(n1)-c1ccccc1OC2`, the inhibition result in [5] is “inactive”. Moreover, the negative-log IC50 (pIC50) in experiment [6], in experiment [7] and in experiment [10] was below 4.30 in each case. Moreover, the inhibition in [8] came to 20.1%; in [9] it was 34.7%.

On to `Oc1ccc(-c2cc(-c3ccc(Cl)cc3)nc3c2COc2ccccc2-3)cc1`, for which the figures for the inhibition in experiment [5] and in experiment [9] were 41.9% and 87.8%, respectively. Also, the pIC50 in experiment [6] was 5.76; in experiment [7], 6.07; in [10], 5.74. Moreover, in experiment [8], the inhibition entry is “inactive”. In addition, the fold change (FC) turned out to be 1.18 in [2] and 1.32 in experiment [4]. Also, the “fold change (FC)” value in experiment [3] was “inactive”.

As for `Oc1cccc(-c2cc(-c3cccc(Cl)c3)nc3c2oc2ccccc23)c1`, the fold change (FC) stood at 2.02 in experiment [1], 0.65 in experiment [2], 1.12 in experiment [3] and 0.98 in experiment [4].

As for `COc1cc([C@@H]2c3cc4c(cc3[C@@H](O[C@@H]3O[C@@H]5CO[C@@H](C)O[C@H]5[C@H](O)[C@H]3O)[C@H]3COC(=O)[C@H]23)OCO4)cc(OC)c1O` [ETOPOSIDE], the pIC50 was 6.49 in experiment [6] and 5.61 in experiment [10].

On to `Oc1ccccc1-c1cc(-c2ccccc2Cl)c2c(n1)-c1ccccc1OC2`, for which the inhibition in experiment [5] came out at 45.5%; in experiment [9], 78.1%. Also, the pIC50 in experiment [6] is 5.78; in experiment [7], below 4.30; in experiment [10], below 4.30. The inhibition entry in experiment [8] is “inactive”.

As to `Oc1cccc(-c2cc(-c3cccc(Cl)c3)c3c(n2)-c2ccccc2OC3)c1`, in experiment [5], the inhibition entry is “inactive”. Further, the negative-log IC50 (pIC50) in experiment [6] was 6.07; in experiment [7] it was 6.09; in [10] it was 5.91. The inhibition is 12% in experiment [8] and 63.6% in [9].

On to `Oc1ccccc1-c1cc(-c2ccc(Cl)cc2)nc2c1COc1ccccc1-2`, for which the inhibition was 56.6% in experiment [5], 7.6% in experiment [8] and 88.9% in experiment [9]. Moreover, the pIC50 in experiment [6] was below 4.30; in [7], below 4.30; in experiment [10], 5.78. Further, the fold change (FC) in experiment [2] came to 1.59; in experiment [3], 0.1; in experiment [4], 1.34.

Turning to `Oc1ccccc1-c1cc(-c2cccc(Cl)c2)nc2c1COc1ccccc1-2`, the inhibition in experiment [5] came out at 51.9%; in experiment [8], 4.4%; in experiment [9], 75.1%. The negative logarithm of the IC50 (pIC50) in [6] is 5.91; in [7], 6.17; in experiment [10], 5.65. The fold change (FC) was 1.46 in experiment [2], 0.06 in experiment [3] and 1.13 in [4].

On to `COc1cccc2c1C(=O)c1c(O)c3c(c(O)c1C2=O)C[C@@](O)(C(=O)CO)C[C@@H]3O[C@H]1C[C@H](N)[C@H](O)[C@H](C)O1` [DOXORUBICIN HYDROCHLORIDE], for which the negative-log IC50 (pIC50) was 5.77 in [7] and 6.14 in experiment [10].

With `Oc1cccc(-c2cc(-c3ccc(Cl)cc3)nc3c2oc2ccccc23)c1`, the fold change (FC) in experiment [1] worked out at 2.09; in experiment [2], 0.27; in experiment [3] it was 1.32; in experiment [4], 1.01.

`Oc1ccc(-c2cc(-c3ccccc3Cl)nc3c2oc2ccccc23)cc1`: the fold change (FC) in experiment [1] came out at 1.99; in experiment [2], 0.56; in [3], 1.39; in experiment [4], 1.07.

For the molecule `CC[C@@]1(O)C(=O)OCc2c1cc1n(c2=O)Cc2cc3ccccc3nc2-1` [CAMPTOTHECIN], the negative logarithm of the IC50 (pIC50) is 6.31 in experiment [6], 6.89 in [7] and 7.70 in [10].

As for `Oc1cccc(-c2cc(-c3ccccc3Cl)c3c(n2)-c2ccccc2OC3)c1`, the values for the inhibition in [5] and in experiment [9] were 57% and 91.7%, respectively. Also, the pIC50 in experiment [6] was 6.07; in [7], 6.13; in experiment [10] it was 5.82. The inhibition result in [8] was “inactive”.

Take `Oc1cccc(-c2cc(-c3ccc(Cl)cc3)nc3c2COc2ccccc2-3)c1`: the inhibition turned out to be 63.8% in experiment [5], 28.8% in experiment [8] and 71.3% in [9]. Besides, the pIC50 in [6] is 5.93; in experiment [7], 6.12; in [10] it was 5.64. The fold change (FC) in [2] turned out to be 1.8; in experiment [3], 0.36; in [4] it was 1.07.

`Oc1ccccc1-c1cc(-c2ccc(Cl)cc2)nc2c1oc1ccccc12`: the fold change (FC) in [1] is 0.93; in [2], 0.63; in experiment [3], 1.39; in experiment [4], 0.99.

For `Oc1ccc(-c2cc(-c3ccc(Cl)cc3)nc3c2oc2ccccc23)cc1`, the fold change (FC) in [1] stood at 1.4; in experiment [2], 1.75; in [3] it was 1.62; in experiment [4], 1.15.

Regarding `Oc1ccccc1-c1cc(-c2ccccc2Cl)nc2c1COc1ccccc1-2`, the inhibition in experiment [5] is 47.3%; in [8] it was 4.7%; in [9], 79.1%. In addition, the pIC50 in experiment [6], in [7] and in experiment [10] was below 4.30 each time. For the same molecule, the fold change (FC) in [2] is 1.33; in [3] it was 0.06; in experiment [4], 1.19.

Regarding `Oc1ccc(-c2cc(-c3cccc(Cl)c3)nc3c2COc2ccccc2-3)cc1`, the inhibition in experiment [5] came out at 57.3%; in experiment [9], 95.9%. Besides, the pIC50 in [6] was 6.06; in experiment [7], 6.05; in [10] it was 5.75. For the same molecule, the inhibition entry in experiment [8] was “inactive”. In addition, the fold change (FC) worked out at 1.61 in experiment [2] and 1.44 in [4]. For the same molecule, in experiment [3], the “fold change (FC)” value was “inactive”.

For `Oc1ccccc1-c1cc(-c2cccc(Cl)c2)c2c(n1)-c1ccccc1OC2`, the pIC50 in experiment [6], in [7] and in [10] was below 4.30 in each case. In addition, the inhibition in [8] stood at 21.1%; in experiment [9], 18.9%.
